Data set [1] is described as follows: Displacement of [3H]gabapentin from alpha2-delta calcium channel in pig brain. Set-up: species or system Sus scrofa. The procedure, abridged: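 Competition binding of [3H]gabapentin to partially purified pig forebrain membranes. IC50, in nM, is the concentration giving half-maximal inhibition of specific [3H]gabapentin binding.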
(Displacement assays read how much labelled ligand stays bound in the presence of the test substance.)

Data set [2] is described as follows: Dissociation constant, pKa of the compound. Format: physicochemical.

This is an account of results in ChEMBL document CHEMBL1141456, “Ca2+ channel alpha2-delta ligands for the treatment of neuropathic pain” (J Med Chem, 2007).

Molecules are shown by their SMILES. Where only a bound is given, the exact number is not on record here.

Turning to `NCC1(CC(=O)O)CCCCC1` [GABAPENTIN], the IC50 (in general, the concentration that inhibits the measured activity by half) in data set [1] was found to be 87 nM. The pKa – broadly, the pH at which an ionisable group is half protonated – in data set [2] was 4.1.

`NCC1(Cc2noc(=O)[nH]2)CCCCC1` showed a pKa in data set [2] of 5.24.

On to `Cn1nnnc1CC1(CN)CCCCC1`, for which, in data set [1], the IC50 is over 10000 nM.

Consider `NCC1(Cc2nnn[nH]2)CCCCCC1`, for which, in data set [1], the IC50 was 100 nM.

On to `NCC1(Cc2nnn[nH]2)CCCCC1`, for which the IC50 in data set [1] is 100 nM.

With `CC(C)CC(CN)c1nnn[nH]1` (stereo not given), the IC50 in data set [1] was found to be 170 nM. The pKa in data set [2] worked out at 3.74.

As to `NCC1(Cc2n[nH]c(=O)o2)CCCCC1`, the IC50 in data set [1] was over 10000 nM. The compound also showed a pKa in data set [2] of 7.18.
